Activity calls are given as the source filed them. The rule behind the calls is not given here.
Assays:
[1] = tested on: INS-1E; assay: (§1) Increase in glucose-stimulated insulin secretion in rat INS-1E cells at 1 uM after 60 mins in presence of 16.7 mM glucose; type: functional
Summary of the method: (§2)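 INS-1E cells were pre-cultured 72 h, then preincubated 15 min in M-KRB (pH 7.4, 1% BSA). They were exposed for 60 min at 37 °C to test agent diluted from a 10−3 M DMSO stock to final 10−12–10−6 M in M-KRB with 16.7 mM glucose, with DMSO equalized across solutions. Insulin in the supernatant was measured by RIA (anti-insulin antibody, 125I-insulin tracer, rat insulin standard), and cell protein by Bradford. Mean ± SEM is reported against the 16.7 mM glucose control.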

[2] = Increase in glucose-stimulated insulin secretion in rat INS-1E cells at 10^-8 M after 72 hrs in presence of 3.3 mM glucose; type: functional
Summary of the method: (§3)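 INS-1E cells were seeded and grown 72 h at 37 °C in growth medium containing test agent at final 10−12, 10−10 or 10−8 M, with DMSO equalized. After a 15 min preincubation in M-KRB, cells were stimulated 60 min with M-KRB at 3.3 or 16.7 mM glucose. Supernatant insulin was measured by RIA. Mean ± SEM is compared with the control at the matching glucose level.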

[3] = Decrease in glucose-stimulated insulin secretion in rat INS-1E cells at 10^-12 M after 72 hrs in presence of 3.3 mM glucose; parameters: scale not given: the % may be the effect or the level left
[4] = species on record: Homo sapiens; assay: Effect on deoxy-D-glucose 2-[1.2-3H(N)] uptake in human Skeletal muscle cells at 10^-12 to 10^-10 M after 72 hrs by scintillation counter; type: functional
Summary of the method: (§4)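 Differentiated human skeletal muscle cells (2 weeks in differentiation medium, until multinucleated syncytia were visible) were exposed for 72 h to test agent at 10−8 to 10−12 M. Cells were then given a 15 min pulse at 37 °C in modified KRB with 0.1% BSA, 0.1 mM glucose, tritiated deoxy-D-glucose and 100 nM insulin. Uptake was stopped with washes in 50 mM glucose, cells were lysed in NaOH, and counts per min were read by scintillation and compared with untreated control.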

[5] = Increase in glucose-stimulated insulin secretion in rat INS-1E cells at 10^-8 M after 60 mins in presence of 16.7 mM glucose; type: functional; summary of the method: as §2
[6] = Increase in deoxy-D-glucose 2-[1.2-3H(N)] uptake in human Skeletal muscle cells at 10^-8 M after 72 hrs by scintillation counter relative to control; type: functional; summary of the method: as §4
[7] = Increase in glucose-stimulated insulin secretion in rat INS-1E cells at 10^-10 M after 72 hrs in presence of 16.7 mM glucose; type: functional; summary of the method: as §3
[8] = Increase in glucose-stimulated insulin secretion in rat INS-1E cells at 10^-8 M after 72 hrs in presence of 16.7 mM glucose; type: functional; summary of the method: as §3
[9] = as §1; type: functional; summary of the method: as §2
[10] = Increase in glucose-stimulated insulin secretion in rat INS-1E cells at 10^-10 M after 60 mins in presence of 16.7 mM glucose; type: functional; summary of the method: as §2

**Q.** For `O=C(/C=C/c1ccc(O)c(O)c1)O[C@@H]1C[C@](O)(C(=O)O)C[C@@H](O)[C@H]1O`, which Activity [1] is on record?
**A.** Its Activity is “Active”.

**Q.** What does the source list for `C[C@@]12CCc3occc3[C@H]1CC[C@@]13C[C@@H](CC[C@H]12)[C@@](O)(CO)C3` [CAFESTOL]?
**A.** Activity [2]: 27%; Activity [3]: 15%; Activity [4]: inactive; Activity [5]: 12%; Activity [6]: 8%; Activity [7]: 68%; Activity [8]: 34%; Activity [9]: 16%; Activity [10]: 12%

**Q.** Which results are given for `O=C(O)/C=C/c1ccc(O)c(O)c1` [CAFFEIC ACID]?
**A.** Activity [5]: 18%; Activity [8]: 16%; Activity [9]: 9%; Activity [10]: 9%

**Q.** Which Activity [6] does the source give for `CN(CCOc1ccc(CC2SC(=O)NC2=O)cc1)c1ccccn1` (stereo not given) [ROSIGLITAZONE] here?
**A.** The Activity was 7%.
